Results pooled from the literature.
ABL1 F317I phosphorylated: Tyrosine-protein kinase ABL1, phosphorylated (ABL1, Homo sapiens, UniProt P00519, F317I)
ABL1 F317I non-phosphorylated: Tyrosine-protein kinase ABL1, non-phosphorylated (ABL1, Homo sapiens, UniProt P00519, F317I)
ABL1 T315I non-phosphorylated: Tyrosine-protein kinase ABL1, non-phosphorylated (ABL1, Homo sapiens, UniProt P00519, T315I)
ABL1 H396P non-phosphorylated: Tyrosine-protein kinase ABL1, non-phosphorylated (ABL1, Homo sapiens, UniProt P00519, H396P)
ABL1 T315I phosphorylated: Tyrosine-protein kinase ABL1, phosphorylated (ABL1, Homo sapiens, UniProt P00519, T315I)
ABL1 Q252H non-phosphorylated: Tyrosine-protein kinase ABL1, non-phosphorylated (ABL1, Homo sapiens, UniProt P00519, Q252H)
ABL1 T315I: Tyrosine-protein kinase ABL1 (ABL1, Homo sapiens, UniProt P00519, T315I)
ABL1 F317L non-phosphorylated: Tyrosine-protein kinase ABL1, non-phosphorylated (ABL1, Homo sapiens, UniProt P00519, F317L)
ABL1 H396P phosphorylated: Tyrosine-protein kinase ABL1, phosphorylated (ABL1, Homo sapiens, UniProt P00519, H396P)
ABL1 non-phosphorylated: Tyrosine-protein kinase ABL1, non-phosphorylated (ABL1, Homo sapiens, UniProt P00519)
ABL1 M351T phosphorylated: Tyrosine-protein kinase ABL1, phosphorylated (ABL1, Homo sapiens, UniProt P00519, M351T)
ABL1 E255K: Tyrosine-protein kinase ABL1 (ABL1, Homo sapiens, UniProt P00519, E255K)
ABL1 Q252H phosphorylated: Tyrosine-protein kinase ABL1, phosphorylated (ABL1, Homo sapiens, UniProt P00519, Q252H)

SMILES | target | observed | method | concentration | remaining binding [%]
O=C(NCCCN1CCOCC1)c1ccc(Nc2nccc(-c3cc4ccccc4s3)n2)cc1 | ABL1 F317I phosphorylated | binding | competition with immobilised ligand | 1 µM | 84
CCN1CCN(Cc2ccc(C(=O)Nc3ccc(C)c(Oc4ccc5c(c4)CC(=O)N5)c3)cc2C(F)(F)F)CC1 | ABL1 F317I non-phosphorylated | binding | competition with immobilised ligand | 1 µM | 1
CNC(=O)Nc1ccc2c(c1)CC[C@@]21OC(=O)N(CC(=O)N(Cc2ccc(F)cc2)[C@@H](C)C(F)(F)F)C1=O | ABL1 T315I non-phosphorylated | cell-free assay | competition with immobilised ligand | 1 µM | 78
COc1cnc(Nc2cccc(S(N)(=O)=O)c2)nc1N1CCN(c2ccccc2)CC1 | ABL1 F317I phosphorylated | binding | competition with immobilised ligand | 1 µM | 98
CN(C)c1nccc(-c2cnn3ncccc23)n1 | Tyrosine-protein kinase ABL1, phosphorylated (ABL1, Homo sapiens, UniProt P00519) | binding | – | 1 µM | 96
C[C@@H]1CN(c2cc(-c3nn(C)c4ccc(OC5(C)CC5)cc34)ncn2)C[C@H](C)O1 | ABL1 H396P non-phosphorylated | cell-free assay | competition with immobilised ligand | 1 µM | 75
COc1ncc2cc3ccccc3nc2c1C#N | ABL1 F317I non-phosphorylated | cell-free assay | competition with immobilised ligand | 5 µM | 96
O=C(c1ccc(Nc2ncc(Cl)c(-c3cc4ccccc4s3)n2)cc1)N1CCC(N2CCCC2)CC1 | ABL1 T315I phosphorylated | binding | competition with immobilised ligand | 1 µM | 3.3
CN(C)C(=O)Cn1cc(-c2nc([C@@](C)(c3ccc(-c4cnc(N)nc4)cc3)C3CC3)no2)cn1 | ABL1 Q252H non-phosphorylated | cell-free assay | competition with immobilised ligand | 1 µM | 0
CC1CCCN1c1nccc(-c2cnn3ncccc23)n1 (stereo not shown) | ABL1 T315I | binding | – | 1 µM | 100
C=CC(=O)N1CCC(C(=O)NCC(=O)N2CCN(c3nc(-c4cnc(N)nc4C(F)F)nc(N4CCOCC4)n3)CC2)CC1 | ABL1 F317L non-phosphorylated | binding | competition with immobilised ligand | 1 µM | 90
O=C(Nc1cnc(Oc2ccc(F)cc2)nc1)N1CCc2ncccc2[C@@H]1c1ccc(F)cc1 | ABL1 T315I non-phosphorylated | cell-free assay | competition with immobilised ligand | 1 µM | 100
Cc1cnc(Nc2ccc(C(=O)N3CCC(N4CCCC4)CC3)cc2)nc1-c1cc2ccccc2s1 | ABL1 T315I phosphorylated | binding | competition with immobilised ligand | 1 µM | 2.1
C[C@@H](c1ccc(-n2cnc3c(N)ncnc32)cc1)N1CCc2nn(C)c(Cc3ccccc3)c2C1=O | ABL1 H396P phosphorylated | binding | competition with immobilised ligand | 0.1 µM | 79
CS(=O)(=O)NCC[C@H](NC(=O)c1cncc2c1cnn2-c1ccc(F)cc1)c1ccnc(S(C)(=O)=O)c1 | Tyrosine-protein kinase ABL1, phosphorylated (ABL1, Homo sapiens, UniProt P00519, E255K) | binding | competition with immobilised ligand | 1 µM | 93
CN(CCCC(F)(F)F)c1nccc(-c2cnn3ncccc23)n1 | ABL1 non-phosphorylated | binding | competition with immobilised ligand | 1 µM | 76

SMILES | target | observed | method | concentration | remaining binding [%]
CNC(=O)[C@@H]1CC[C@@H](n2c(-c3ccc4cnccc4c3)nc3ccc(C(=O)NCc4cccc(C(N)=O)c4)cc32)C1 | ABL1 Q252H non-phosphorylated | binding | competition with immobilised ligand | 1 µM | 87
CS(=O)(=O)c1cc(C2(NC(=O)c3cncc4c3cnn4-c3ccc(F)cc3)CC2)ccn1 | ABL1 M351T phosphorylated | cell-free assay | competition with immobilised ligand | 1 µM | 92
O=C(NCC1CCOCC1)c1n[nH]cc1NC(=O)c1c(F)cccc1F | ABL1 non-phosphorylated | binding | competition with immobilised ligand | 1 µM | 88
O=C(c1ccc(Nc2ncc(Cl)c(-c3ccc(Cl)s3)n2)cc1)N1CCC(N2CCCC2)CC1 | ABL1 M351T phosphorylated | binding | competition with immobilised ligand | 1 µM | 4.7
COc1cnc(Nc2cccc(S(N)(=O)=O)c2)nc1N1CCN(c2ccccc2)C(=O)C1 | ABL1 H396P non-phosphorylated | binding | competition with immobilised ligand | 1 µM | 58
O=C(Nc1c[nH]nc1C(=O)NC1CCNCC1)c1cc(F)cc(F)c1 | ABL1 H396P phosphorylated | binding | competition with immobilised ligand | 1 µM | 100
c1cncc(-c2cccc(Nc3nccc(NC4CCCCC4)n3)c2)c1 | ABL1 F317L non-phosphorylated | binding | competition with immobilised ligand | 10 µM | 81
Cc1cnn2ncc(-c3ccnc(N(C)C)n3)c2c1 | ABL1 E255K | binding | – | 1 µM | 100
O=C(c1ccc(Nc2nccc(-c3cc4ccccc4s3)n2)cc1)N1CCC(N2CCCC2)CC1 | ABL1 Q252H phosphorylated | binding | competition with immobilised ligand | 1 µM | 6.4
CN(c1nccc(-c2cnn3ncccc23)n1)C1CC1 | ABL1 E255K | binding | – | 1 µM | 100
Nc1ncc2c(n1)-c1c([nH]c3ccc(C#CC4CC4)cc13)CCCC2 | ABL1 M351T phosphorylated | binding | competition with immobilised ligand | 1 µM | 95
N#CC1(c2ccccn2)CCN(Cc2cc(C(=O)N3CCCC3)c(=O)n3ccccc23)CC1 | ABL1 M351T phosphorylated | cell-free assay | competition with immobilised ligand | 1 µM | 100
O=C(NCCCN1CCOCC1)c1ccc(Nc2ncc(Cl)c(-c3ccc(Cl)s3)n2)cc1 | ABL1 T315I phosphorylated | binding | competition with immobilised ligand | 1 µM | 2.5
O=C(NCc1ncc(C(F)(F)F)cc1Cl)c1ccc2c(c1)C1(CCS(=O)(=O)CC1)[C@H](C1CC1)N2S(=O)(=O)c1ccc(F)cc1 | ABL1 Q252H phosphorylated | cell-free assay | competition with immobilised ligand | 1 µM | 70
N[C@@H]1CCN(c2nccc(-c3cnn4ncccc34)n2)C1 | ABL1 T315I | binding | – | 1 µM | 95
